pIC50, pKi: −log10 of the molar value. The source made the active and inactive calls. No cut-off for these calls is given here.

Assay [1] concerns Mus musculus. Kind of assay: Antiobesity activity in high fat diet-fed C57BL/6 mouse assessed as reduction in body weight at 3 mg/kg, po daily measured up to day 137 relative to control. In kind it is functional, organism-based. Further details: dose 3 mg/kg.
Assay [2] has as its target T1, Voltage-gated inwardly rectifying potassium channel KCNH2 (Homo sapiens, UniProt Q12809). Kind of assay: Binding affinity to human Erg.
For assay [3], the target named is T1, Voltage-gated inwardly rectifying potassium channel KCNH2. Kind of assay: Inhibition of human Erg expressed in HEK293 cells assessed as rubidium efflux after 4 hrs by atomic absorbance spectrometric analysis.
For assay [4], the target named is Melanin-concentrating hormone receptor 1 (Homo sapiens, UniProt Q99705). Kind of assay: Displacement of [125I]-MCH from MCHR1 after 2 hrs by scintillation counting. The method in brief: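 Competition binding on MCHR1 membrane preparation with 125I-MCH tracer. Compound diluted in 50 mM Tris pH 7.4, 10 mM MgCl2, 2.5 mM EDTA, 0.2% BSA. Incubation 2 h at 37 °C with shaking. Bound and free ligand separated by vacuum filtration through BSA-pretreated filter plates. Filters washed 4 times in Hepes/NaCl/BSA buffer, then counted by scintillation.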
(Displacement assays read how much labelled ligand stays bound in the presence of the test substance.)

Assay [5] concerns Mus musculus. Kind of assay: Antiobesity activity in high fat diet-fed C57BL/6 mouse assessed as reduction in body weight at 10 mg/kg, po daily measured up to day 137 relative to control. The format is functional, organism-based. Further details: dose 10 mg/kg. The method in brief: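 Male/female unspecified C57BL/6 mice weaned at 4–5 weeks and kept on high-fat diet for over 24 weeks before dosing. Body weight followed for 137 days against vehicle.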

For assay [6], the system named is Mus musculus. Kind of assay: Antiobesity activity in high fat diet-fed C57BL/6 mouse assessed as reduction in food intake at 3 to 10 mg/kg, po daily measured up to day 137 relative to control. The format is functional, organism-based.
Assay [7] has as its system Mus musculus. Kind of assay: Antiobesity activity in high fat diet-fed MCHR1-knockout C57BL/6 mouse assessed as reduction in body weight at 100 mg/kg, po daily measured for 34 weeks relative to control. In kind it is functional, organism-based. Further details: dose 100 mg/kg. In outline: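 Wild-type and MCHR1-knockout female C57BL/6 mice given compound mixed into a 60% kCal fat high-fat diet. Body weight gain at study end compared with vehicle.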

T1 sequence (Q12809 whole entry): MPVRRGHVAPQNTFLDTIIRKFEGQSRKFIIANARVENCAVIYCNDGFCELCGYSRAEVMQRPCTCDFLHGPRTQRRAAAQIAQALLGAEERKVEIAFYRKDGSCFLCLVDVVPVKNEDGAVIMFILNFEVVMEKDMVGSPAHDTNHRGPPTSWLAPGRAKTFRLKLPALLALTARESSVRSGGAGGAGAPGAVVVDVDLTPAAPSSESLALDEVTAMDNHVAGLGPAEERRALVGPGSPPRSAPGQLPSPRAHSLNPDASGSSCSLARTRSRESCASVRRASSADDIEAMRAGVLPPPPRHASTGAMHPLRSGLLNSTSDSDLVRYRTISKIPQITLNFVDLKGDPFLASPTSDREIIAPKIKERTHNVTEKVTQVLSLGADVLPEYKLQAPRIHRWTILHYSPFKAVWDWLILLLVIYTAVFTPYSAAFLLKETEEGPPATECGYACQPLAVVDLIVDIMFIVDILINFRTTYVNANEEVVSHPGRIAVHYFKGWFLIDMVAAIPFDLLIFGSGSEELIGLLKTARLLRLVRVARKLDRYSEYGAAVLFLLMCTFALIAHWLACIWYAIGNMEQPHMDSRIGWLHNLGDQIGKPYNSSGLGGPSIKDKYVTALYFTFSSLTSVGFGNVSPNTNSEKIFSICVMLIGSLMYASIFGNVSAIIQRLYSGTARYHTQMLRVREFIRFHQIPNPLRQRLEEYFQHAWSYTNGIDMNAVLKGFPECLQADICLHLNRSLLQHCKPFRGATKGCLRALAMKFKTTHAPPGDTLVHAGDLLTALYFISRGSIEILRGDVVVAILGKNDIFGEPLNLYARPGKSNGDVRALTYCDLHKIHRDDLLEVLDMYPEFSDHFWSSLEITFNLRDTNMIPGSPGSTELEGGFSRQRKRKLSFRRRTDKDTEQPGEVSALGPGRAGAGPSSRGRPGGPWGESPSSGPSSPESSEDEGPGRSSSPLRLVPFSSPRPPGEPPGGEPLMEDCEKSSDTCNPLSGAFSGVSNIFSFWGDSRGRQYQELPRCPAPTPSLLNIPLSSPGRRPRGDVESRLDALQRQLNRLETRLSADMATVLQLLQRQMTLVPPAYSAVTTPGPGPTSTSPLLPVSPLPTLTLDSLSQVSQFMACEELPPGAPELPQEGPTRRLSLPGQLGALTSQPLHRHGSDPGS
Sequence of Melanin-concentrating hormone receptor 1 (Q99705 whole entry): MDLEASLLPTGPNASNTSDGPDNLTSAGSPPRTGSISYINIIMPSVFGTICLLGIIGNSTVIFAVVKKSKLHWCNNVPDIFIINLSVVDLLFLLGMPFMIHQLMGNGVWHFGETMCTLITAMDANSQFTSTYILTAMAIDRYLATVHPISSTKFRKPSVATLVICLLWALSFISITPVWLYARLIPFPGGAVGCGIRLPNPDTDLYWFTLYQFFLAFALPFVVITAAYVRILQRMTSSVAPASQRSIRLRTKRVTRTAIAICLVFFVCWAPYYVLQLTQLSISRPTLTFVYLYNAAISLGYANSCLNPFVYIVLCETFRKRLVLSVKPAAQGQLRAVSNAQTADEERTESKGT

Regarding `CC(C)CC(N(C)C)C1(c2ccc(Cl)cc2)CCC1` (stereo not drawn), the result with Mus musculus [1] was Active.
Regarding `N=C(c1ccc(C(=O)Nc2ccc(Cl)cc2C(=O)Nc2ccc(Cl)cn2)cc1)N1CCCC(C(=O)O)C1` (stereo not drawn), in assay [2], the pKi was less than 5.00.
Consider `C[C@H]1c2c([nH]c3ccc(C(F)(F)F)cc23)C[C@H]2CCN(CCC3(C(=O)O)CCOCC3)C[C@@H]21`, for which the figures for the negative logarithm of the IC50 (pIC50) in assay [3] and in assay [4] were less than 5.30 and 8.05, respectively.
As to `C[C@H]1c2c([nH]c3ccc(C(F)(F)F)cc23)C[C@H]2CCN(CCC3(C(=O)O)CCCCC3)C[C@@H]21`, the result in the assay with Mus musculus [5], with Mus musculus [6] and in the assay with Mus musculus [1] was Active. Also, in the assay on Mus musculus [7], the result was inactive.

What is called pKi is the negative decadic logarithm of the Ki, by convention in mol/L. A higher pKi goes with a low Ki. For orientation: pIC50 means the IC50 on a negative log10 scale, so that one unit is a factor of ten.

The values above are taken from ChEMBL document CHEMBL2029200, “Discovery of a novel melanin concentrating hormone receptor 1 (MCHR1) antagonist with reduced hERG inhibition” (Bioorg Med Chem Lett, 2012).
